Results from ChEMBL document CHEMBL4196023, “Cyclic peptide inhibitors of lysine-specific demethylase 1 with improved potency identified by alanine scanning mutagenesis” (Eur J Med Chem, 2018).
Calls of active or inactive are those of the source. The calls are words filed in the database; no cut-off is given here. Positions of bridges follow the written chain, without caps; N, C: chain ends. Residues, ends and D or L forms follow the SMILES beside them. *: point of attachment. Decanoyl = CCCCCCCCCC(=O)*

Columns and labels:
MCF7 = test: Antiproliferative activity against human MCF7 cells after 72 hrs by MTS assay; format: functional, cell-based; conditions: MCF7, 72 h
Calu-6 [1] = test: Antiproliferative activity against human Calu6 cells after 72 hrs by MTS assay; format: functional, cell-based; conditions: Calu-6, 72 h
K562 [2] = test: Antiproliferative activity against human K562 cells after 72 hrs by MTS assay; format: functional, cell-based; conditions: K562, 72 h
Calu-6 [3] = test: Inhibition of cell proliferation in human Calu6 cells at 50 uM after 72 hrs by MTS assay relative to control; format: functional; conditions: Calu-6, 72 h
K562 [4] = test: Antiproliferative activity against human K562 cells assessed as cell death at 50 uM after 72 hrs by MTS assay relative to control; format: functional
[5] = biological target: Lysine-specific histone demethylase 1A (Homo sapiens) (UniProt O60341); test: Inhibition of LSD1 in human K562 cells assessed as increase in H3K4me2 expression at 10 uM after 48 hrs by Western lot analysis relative to control; format: cell-based
[6] = biological target: Lysine-specific histone demethylase 1A (Homo sapiens) (UniProt O60341); test: Inhibition of LSD1 in human Calu6 cells assessed as increase in H3K4me2 expression at 10 uM after 48 hrs by Western lot analysis relative to control; format: cell-based
[7] = biological target: Lysine-specific histone demethylase 1A (Homo sapiens) (UniProt O60341); test: Inhibition of LSD1 in human NCI-H526 cells assessed as increase in H3K4me2 marks at promoter of IGFBP2 at 100 uM after 48 hrs by ChIP-qPCr method; format: cell-based
In short: (§1)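 NCI-H526 small cell lung carcinoma cells treated 48 h at 100 µM alongside an untreated control. Cells formaldehyde cross-linked, nuclei sonicated and chromatin enzymatically digested. IP with H3K4me2 antibody (normal rabbit IgG as negative control) on protein G magnetic beads. Purified DNA quantified by TaqMan qPCR at promoter regions; fold change by comparative CT (Livak). SD from three qPCR wells.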

[8] = biological target: Lysine-specific histone demethylase 1A (Homo sapiens) (UniProt O60341); test: Inhibition of LSD1 in human NCI-H526 cells assessed as increase in H3K4me2 marks at promoter of FEZ1 at 100 uM after 48 hrs by ChIP-qPCr method; format: cell-based; in short: as §1
[9] = biological target: Lysine-specific histone demethylase 1A (Homo sapiens) (UniProt O60341); test: Inhibition of LSD1 in human K562 cells assessed as increase in H3K4me2 expression after 48 hrs by Western lot analysis

Row | SMILES | IC50 (MCF7) [µM] | IC50 (Calu-6 [1]) [µM] | IC50 (K562 [2]) [µM] | inhibition at 50 µM (Calu-6 [3]) [%] | Activity (K562 [4]) [%] | fold change (FC) [5] | Activity [6] | inhibition [7] | inhibition [8] | inhibition [9]
1 | N=C(NCCCNCCCCCCCNCCCNC(=N)NC(=N)NCCC(c1ccccc1)c1ccccc1)NC(=N)NCCC(c1ccccc1)c1ccccc1 | 2.5 to 5.1 | 1.6 to 6.3 | 4.3 | 83 | 88 | 2 to 17 | – | – | – | –
2 | CCCCCCCCCC(=O)NCCCC[C@H](NC(=O)[C@H](C)NC(=O)[C@H](CC(C)C)NC(=O)[C@H](CCC(N)=O)NC(=O)[C@H](CCCCN)NC(=O)[C@H](CCCNC(=N)N)NC(=O)[C@@H]1CCCN1C(=O)[C@H](C)NC(=O)[C@H](CCCCN)NC(=O)CNC(=O)CNC(=O)[C@@H](NC(=O)[C@@H]1CCC(=O)NCCCC[C@H](NC(=O)[C@H](CCSC)NC(=O)[C@@H](NC(=O)[C@H](CCCNC(=N)N)NC(=O)[C@H](C)N)[C@@H](C)O)C(=O)N[C@@H]([C@@H](C)O)C(=O)N[C@@H](C)C(=O)N[C@@H](CCCNC(=N)N)C(=O)N[C@@H](CCCCN)C(=O)N1)[C@@H](C)O)C(N)=O | 36.1 | 92.4 | – | – | – | 17.6 | inactive | Active | Active | –
3 | CCCCCCCCCC(=O)NCCCC[C@H](NC(=O)[C@H](C)NC(=O)[C@H](CC(C)C)NC(=O)[C@H](CCC(N)=O)NC(=O)[C@H](CCCCN)NC(=O)[C@H](CCCNC(=N)N)NC(=O)[C@@H]1CCCN1C(=O)[C@H](C)NC(=O)[C@H](CCCCN)NC(=O)CNC(=O)CNC(=O)[C@@H](NC(=O)[C@@H]1CCC(=O)NCCCC[C@H](NC(=O)[C@H](CCSC)NC(=O)[C@H](C)NC(=O)[C@H](CCCNC(=N)N)NC(=O)[C@H](C)N)C(=O)N[C@@H]([C@@H](C)O)C(=O)N[C@@H](C)C(=O)N[C@@H](CCCNC(=N)N)C(=O)N[C@@H](CCCCN)C(=O)N1)[C@@H](C)O)C(N)=O (H-ARAMKTARKETGGKAPRKQLAK(Decanoyl)-NH2; lactam 5-10) | 28.1 | 40.2 | 95.1 | – | – | 2 to 17 | – | Active | Active | Dose-dependent effect
